Assay results reported in ChEMBL document CHEMBL5661984, “Allosteric ligands for the pharmacologically dark receptors GPR68 and GPR65” (Nature, 2015).
The source made the active and inactive calls. No cut-off for these calls is given here.

What was measured:
[1] = target: T1, G-protein coupled receptor 68 (Homo sapiens, UniProt Q15743); assay: Positive allosteric modulator activity at GPR68 expressed in human HEK293T cells assessed as proton-mediated calcium release at 10 uM incubated for 10 mins by Fluo-4 Direct calcium dye based FLIPR assay (reference value: 1.30 %); assay type: functional, cell-based
[2] = Positive allosteric modulator activity at GPR68 E160K mutant transfected in human HEK293T cells assessed as proton-mediated calcium release at 10 uM incubated for 10 mins by Fluo-4 Direct calcium dye based FLIPR assay (reference value: 1.38 +/- 0.01 %); settings: HEK-293T, condition central nervous system disease
[3] = Positive allosteric modulator activity at GPR68 E160K mutant transfected in human HEK293T cells assessed as proton-mediated calcium release at 10 uM incubated for 10 mins by Fluo-4 Direct calcium dye based FLIPR assay (reference value: 6.79 +/- 0.02); assay type: cell-based; settings: HEK-293T
[4] = Positive allosteric modulator activity at GPR68 E160A mutant expressed in human HEK293T cells assessed as cAMP production in presence of H+ proton by Split-luciferase based luminescence counter analysis (reference value: 6.6+/-0.3 %); settings: HEK-293T, condition central nervous system disease
How it was run: (§1)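 Proton concentration-response of GPR68 (wild type or E160A/K/Q, R189L/M, H269F mutants) in transiently transfected HEK293-T cells. Read-out: GloSensor cAMP, with luciferin loading 90 min at 37°C at pH 8.4. Run with and without increasing modulator concentrations; 20 min at room temperature before luminescence. Proton KA fixed to the proton EC50 without modulator. KB, τA, α, β fitted globally with an operational allosteric model. n=4.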

[5] = Positive allosteric modulator activity at GPR68 E160K mutant expressed in human HEK293T cells assessed as cAMP production in presence of H+ proton by Split-luciferase based luminescence counter analysis (reference value: 24.6+/-2.7 %); settings: HEK-293T, condition central nervous system disease; how it was run: as §1
[6] = Positive allosteric modulator activity at GPR68 R189L mutant expressed in human HEK293T cells assessed as cAMP production in presence of H+ proton by Split-luciferase based luminescence counter analysis (reference value: 1.4 %); settings: HEK-293T, condition central nervous system disease; how it was run: as §1
[7] = Positive allosteric modulator activity at GPR68 R189M mutant expressed in human HEK293T cells assessed as cAMP production in presence of H+ proton by Split-luciferase based luminescence counter analysis (reference value: 3.7 %); settings: HEK-293T, condition central nervous system disease; how it was run: as §1
[8] = Positive allosteric modulator activity at GPR68 E160A mutant expressed in human HEK293T cells assessed as cAMP production in presence of H+ proton by Split-luciferase based luminescence counter analysis (reference value: 7.34+/-0.05); assay type: cell-based; settings: HEK-293T; how it was run: as §1
[9] = Positive allosteric modulator activity at GPR68 E160Q mutant expressed in human HEK293T cells assessed as cAMP production in presence of H+ proton by Split-luciferase based luminescence counter analysis (reference value: 6.83+/-0.09); assay type: cell-based; settings: HEK-293T; how it was run: as §1
[10] = Positive allosteric modulator activity at GPR68 R189M mutant expressed in human HEK293T cells assessed as cAMP production in presence of H+ proton by Split-luciferase based luminescence counter analysis (reference value: 6.71+/-0.03); assay type: cell-based; settings: HEK-293T; how it was run: as §1
[11] = Binding affinity to GPR68 H269F mutant expressed in human HEK293T cells assessed as cAMP production in presence of H+ proton by Split-luciferase based luminescence counter analysis; settings: condition central nervous system disease; how it was run: as §1
[12] = target: T1, G-protein coupled receptor 68; assay: Positive allosteric modulator activity at GPR68 expressed in human HEK293T cells assessed as proton-mediated phosphatidylinositol hydrolysis on pH 8.4 at 10 uM incubated for 20 mins by TriLuxMicroBeta counter analysis; assay type: functional, cell-based; settings: filed as positive allosteric modulator
How it was run: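 GPR68-transfected HEK293-T cells labeled overnight with 3H-inositol (1 μCi/well) in inositol-free DMEM with 5% dialyzed FBS. Treated for 20 min at pH 8.4 in HBSS with 10 mM HEPES, 10 mM MES and 20 mM LiCl, compound at 10 μM. Extracted with 50 mM ice-cold formic acid, 30 min at 4°C. Captured on YSi beads and counted (cpm/well). n=3. 4-parameter logistic fit.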

[13] = target: C-X-C chemokine receptor type 4 (Homo sapiens) (UniProt P61073); assay: Agonist activity against CXCR4 receptor (unknown origin) transfected in human HEK293T cells at 10 uM incubated for 15 mins in presence of CXCL12 by luminescence counter analysis; assay type: functional, cell-based
How it was run: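 HEK293-T cells transiently transfected with CXCR4 and the GloSensor cAMP reporter, plated in DMEM with 1% dialyzed FBS. Test compound at 10 μM in 20 mM HEPES/HBSS, pH 7.4, 15 min at room temperature. Agonist mode: luciferin (4 mM final) plus 200 nM isoproterenol added, 20 min. Antagonist mode: compound 10 min, then reference agonist at EC80 for 10 min, then luciferin/isoproterenol. Luminescence read. CXCL12 (1 or 3 μM) is the agonist control and AMD3100 (10 μM) the antagonist control. n=2.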

[14] = species: Mus musculus; assay: Antipsychotic activity against GPR68 knockout C57BL/6 mouse assessed as cued memory retrieval by Morris water maze test; assay type: functional, organism-based

T1 sequence (Q15743 whole entry): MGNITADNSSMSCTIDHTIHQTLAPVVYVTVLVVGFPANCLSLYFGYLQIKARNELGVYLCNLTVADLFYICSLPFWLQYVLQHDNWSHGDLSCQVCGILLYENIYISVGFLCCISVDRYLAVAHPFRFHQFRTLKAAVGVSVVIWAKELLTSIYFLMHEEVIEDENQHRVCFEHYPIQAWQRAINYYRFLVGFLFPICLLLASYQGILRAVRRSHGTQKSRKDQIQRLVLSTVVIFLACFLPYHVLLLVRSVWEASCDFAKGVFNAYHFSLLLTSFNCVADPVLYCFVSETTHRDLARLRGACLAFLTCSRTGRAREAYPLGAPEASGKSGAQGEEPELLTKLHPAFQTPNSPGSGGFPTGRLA
C-X-C chemokine receptor type 4 (Homo sapiens), sequence (P61073 whole entry): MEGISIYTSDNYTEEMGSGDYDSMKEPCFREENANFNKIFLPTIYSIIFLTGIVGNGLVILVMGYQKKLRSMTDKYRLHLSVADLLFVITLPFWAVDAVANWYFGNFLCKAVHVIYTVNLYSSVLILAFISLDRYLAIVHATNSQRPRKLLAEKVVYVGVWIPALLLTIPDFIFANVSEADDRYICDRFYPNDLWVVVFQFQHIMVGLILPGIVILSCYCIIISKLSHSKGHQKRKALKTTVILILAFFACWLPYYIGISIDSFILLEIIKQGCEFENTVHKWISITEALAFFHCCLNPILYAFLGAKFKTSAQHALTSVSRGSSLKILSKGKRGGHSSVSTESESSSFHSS

Emax [1]: 1.07%
EC50 [3]: 151 nM
Activity [12]: Active
Activity [13]: inactive
Compound: Nc1nc(NCc2ccccc2)nc(-c2ccccc2CO)n1 [Ogerin]
Emax at 10 µM [2]: 1.12%
Emax [4]: 11.7%
Emax [5]: 42.6%
Emax [6]: 5.3%
Emax [7]: 10%
EC50 [8]: 11.7 nM
EC50 [9]: 26.9 nM
EC50 [10]: 191 nM
pKb [11]: 4.33
Activity [14]: inactive
